Data taken from ChEMBL document CHEMBL1125428, “Development of 2,3-dihydro-6-(3-phenoxypropyl)-2-(2-phenylethyl)-5-benzofuranol (L-670,630) as a potent and orally active inhibitor of 5-lipoxygenase” (J Med Chem, 1992).
pIC50: −log10 of the molar value.

Experiments:
[1] = biological target: Arachidonate 5-lipoxygenase (Homo sapiens); assay: Inhibitory activity of LTB4 production in human PMN
Canis familiaris = organism: Canis familiaris; assay: Effect on methemoglobin formation in canine venous blood containing heparin; format: functional, Canis lupus familiaris
[2] = biological target: T1, Polyunsaturated fatty acid 5-lipoxygenase (Rattus norvegicus, UniProt P12527); assay: Tested for its inhibitory activity against arachidonic acid in rat 5-lipoxygenase.
T1 sequence (P12527 whole entry): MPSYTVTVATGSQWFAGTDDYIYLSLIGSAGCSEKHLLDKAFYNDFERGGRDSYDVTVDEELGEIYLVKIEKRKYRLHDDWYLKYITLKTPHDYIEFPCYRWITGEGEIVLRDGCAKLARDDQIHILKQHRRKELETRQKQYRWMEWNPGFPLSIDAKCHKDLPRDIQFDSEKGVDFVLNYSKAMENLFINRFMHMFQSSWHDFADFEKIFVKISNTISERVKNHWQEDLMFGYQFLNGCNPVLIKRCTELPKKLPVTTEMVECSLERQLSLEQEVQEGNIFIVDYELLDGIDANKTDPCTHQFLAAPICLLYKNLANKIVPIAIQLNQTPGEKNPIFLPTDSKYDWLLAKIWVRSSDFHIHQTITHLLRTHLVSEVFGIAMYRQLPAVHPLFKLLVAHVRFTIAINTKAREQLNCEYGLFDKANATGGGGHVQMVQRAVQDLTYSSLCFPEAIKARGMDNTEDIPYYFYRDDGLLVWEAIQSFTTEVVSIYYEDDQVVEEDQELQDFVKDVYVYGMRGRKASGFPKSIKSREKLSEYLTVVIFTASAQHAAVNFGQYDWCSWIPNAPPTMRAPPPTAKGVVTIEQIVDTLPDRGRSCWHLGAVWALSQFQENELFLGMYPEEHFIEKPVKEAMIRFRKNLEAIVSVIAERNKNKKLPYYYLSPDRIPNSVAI
Summary of the method: (§1)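 10000g supernatant from rat PMN leukocytes incubated 10 min with [14C]arachidonic acid. 5-Lipoxygenase activity taken as percentage conversion to 5-HETE plus 5,12-diHETEs.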

[3] = Measure of AUCpo/AUCiv x 100% of the parent compound before (free) and after (total) beta-glucuronidase treatment; total 72%; format: ADME, organism-based; settings: in vivo, po; read-out: Bioavailabiility
Rattus norvegicus [4] = assay: Percentage inhibition against antigen induced dyspnea in hyperactive inbred rat at a dose of 0.05 mg/kg; format: functional
Summary of the method: (§2)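 Inbred hyperreactive rats, six per group, dosed po 2 h before aerosol ovalbumin challenge, with drug suspension or vehicle (0.4% Methocel/0.5% Tween 80, 10 mL/kg). Methysergide 3 mg/kg iv given 5 min before antigen. Dyspnea duration recorded by pneumotachograph. % inhibition of duration is relative to vehicle controls. Student's t test used; ED50 from linear regression.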

Rattus norvegicus [5] = organism: Rattus norvegicus; assay: Percentage inhibition against antigen induced dyspnea in hyperactive inbred rat at a dose of […]; format: functional
[6] = Peak concentration of drug in rat plasma after oral dosing at 20 mg/kg. Concentration of parent compound was measured before (free) and after (total) beta-glucuronidase treatment; total 2.2 uM; format: ADME, organism-based; design: dose 20 mg/kg, route oral; settings: read-out: Plasma level
Rattus norvegicus [7] = assay: Percentage inhibition against antigen induced dyspnea in hyperactive inbred rat at a dose of 0.5 mg/kg; format: functional; settings: for inhibition in vivo at 0.5 mg/kg: Rattus norvegicus
Summary of the method: as §2

Rattus norvegicus [8] = organism: Rattus norvegicus; assay: Effective dose against antigen induced dyspnea in hyperactive inbred rat at a dose of […]; format: functional
[9] = Measure of AUCpo/AUCiv x 100% of the parent compound before (free) and after (total) beta-glucuronidase treatment; total 27%; format: ADME, organism-based; settings: in vivo, po; read-out: Bioavailabiility
Rattus norvegicus [10] = assay: Effective dose against antigen induced dyspnea in hyperactive inbred rat at a dose of 0.5 mg/kg; format: functional
Summary of the method: as §2

[11] = Peak concentration of drug in rat plasma after oral dosing at 20 mg/kg. Concentration of parent compound was measured before (free) and after (total) beta-glucuronidase treatment; total 3.1 uM; format: ADME, organism-based; design: dose 20 mg/kg, route oral; settings: read-out: Plasma level
[12] = biological target: T1, Polyunsaturated fatty acid 5-lipoxygenase; assay: The compound was tested for its inhibitory activity against arachidonic acid in rat 5-lipoxygenase
Summary of the method: as §1

[13] = Peak concentration of drug in rat plasma after oral dosing at 20 mg/kg. Concentration of parent compound was measured before (free) and after (total) beta-glucuronidase treatment; total 3.8 uM; format: ADME, organism-based; design: dose 20 mg/kg, route oral; settings: read-out: Plasma level
[14] = Measure of AUCpo/AUCiv x 100% of the parent compound before (free) and after (total) beta-glucuronidase treatment; total 76%; format: ADME, organism-based; settings: in vivo, po; read-out: Bioavailabiility
[15] = Measure of AUCpo/AUCiv x 100% of the parent compound before (free) and after (total) beta-glucuronidase treatment; total 4%; format: ADME, organism-based; settings: in vivo, po; read-out: Bioavailabiility
[16] = Peak concentration of drug in rat plasma after oral dosing at 20 mg/kg. Concentration of parent compound was measured before (free) and after (total) beta-glucuronidase treatment; total 3.4 uM; format: ADME, organism-based; design: dose 20 mg/kg, route oral; settings: read-out: Plasma level
[17] = Peak concentration of drug in rat plasma after oral dosing at 20 mg/kg. Concentration of parent compound was measured before (free) and after (total) beta-glucuronidase treatment; total 3.0 uM; format: ADME, organism-based; design: dose 20 mg/kg, route oral; settings: read-out: Plasma level
[18] = Measure of AUCpo/AUCiv x 100% of the parent compound before (free) and after (total) beta-glucuronidase treatment; total 10%; format: ADME, organism-based; settings: in vivo, po; read-out: Bioavailabiility
Rattus norvegicus [19] = assay: Peak concentration of drug in rat plasma after oral dosing at 20 mg/kg. Concentration of parent compound was measured before (free) and after (total) beta-glucuronidase treatment; total 0.7 uM; format: functional, organism-based; design: dose 20 mg/kg

Compound | pIC50 [1] | pIC50 [2] | Formation (Canis familiaris) | also measured
O=C(O)c1ccc(OCCCc2cc3c(cc2O)CC(CCc2ccccc2)O3)cc1 (stereo not drawn) | 6.45 | 7.36 | 3% | 
CCCc1c(O)c(CCCOc2ccc(C3N=NN=N3)cc2)cc2c1CC(CCc1ccccc1)O2 (stereo not drawn) | 6.97 | 7.35 | 2% | bioavailability [3]: 12%; inhibition in vivo at 0.05 mg/kg (Rattus norvegicus [4]): 52%; inhibition in vivo at […] (Rattus norvegicus [5]; dose 0.15 mg/kg): 61%; Cmax [6]: 1600 nM; inhibition in vivo at 0.5 mg/kg (Rattus norvegicus [7]): 64%; ED50 at […] (Rattus norvegicus [8]): 0.03 mg/kg
CCCc1cc2c(cc1O)C(C)(C)C(CCc1ccc(S(C)(=O)=O)cc1)O2 (stereo not drawn) | 6.75 |  |  | 
CCCc1cc2c(cc1O)C(C)(C)C(CCSc1ccccn1)O2 (stereo not drawn) | 7.12 | 7.36 |  | 
Oc1cc2c(cc1CCCOc1ccc(C3N=NN=N3)cc1)OC(CCc1ccccc1)C2 (stereo not drawn) | 6.70 |  |  | 
CCCc1cc(Cl)c2c(c1O)C(C)C(Cc1ccc(OC)cc1)O2 (stereo not drawn) | 6.63 |  |  | 
CS(=O)(=O)c1ccc(Cc2cc3c(cc2O)CC(CCc2ccccc2)O3)cc1 (stereo not drawn) | 6.72 |  |  | 
Oc1ccc2c(c1)CC(CCc1ccccc1)O2 (stereo not drawn) | 6.56 |  | 40% | 
Oc1cc2c(cc1CCCOc1ccccc1)OCC2 | 7.24 |  |  | 
CC1(C)c2cc(O)c(CCCOc3ccccc3)cc2OC1CCc1ccc(Cl)cc1 (stereo not drawn) | 6.33 |  |  | 
COc1ccc(CC2Oc3ccc(O)cc3C2C)cc1 (stereo not drawn) | 6.97 |  | 6% | 

These reach a higher pIC50 [1]. Values come first.

pIC50 [1] | pIC50 [2] | Compound | Formation (Canis familiaris) | also measured
7.42 | 7.60 | C=CCc1c(O)ccc2c1CC(CCc1ccccc1)O2 (stereo not drawn) | 18% | 
7.39 | 7.29 | Oc1cc2c(cc1CCCOc1ccccc1)OC(CCc1ccc(Cl)cc1)C2 (stereo not drawn) | 2.8% | bioavailability [9]: 6%; inhibition in vivo at 0.05 mg/kg (Rattus norvegicus [4]): 56%; inhibition in vivo at […] (Rattus norvegicus [5]; dose 0.15 mg/kg): 66%; ED50 (Rattus norvegicus [10]): 0.07 mg/kg; Cmax [11]: 300 nM
7.74 |  | CCCc1cc2c(cc1O)C(C)C(Cc1ccc(OC)cc1)O2 (stereo not drawn) | 6% | pIC50 [12]: 7.46
7.74 | 7.32 | Oc1cc2c(cc1Cc1ccccc1)OC(CCc1ccccc1)C2 (stereo not drawn) | 6% | Cmax [13]: 1600 nM; inhibition in vivo at 0.05 mg/kg (Rattus norvegicus [4]): 44%; inhibition in vivo at […] (Rattus norvegicus [5]; dose 0.15 mg/kg): 44%; inhibition in vivo at 0.5 mg/kg (Rattus norvegicus [7]): 53%; ED50 at […] (Rattus norvegicus [8]): 0.3 mg/kg; bioavailability [14]: 44%
7.66 | 7.35 | Oc1cc2c(cc1CCCSc1nc3ccccc3s1)OC(CCc1ccccc1)C2 (stereo not drawn) | 1% | 
7.43 | 7.30 | COc1nc2c(SCCCc3cc4c(cc3O)CC(CCc3ccccc3)O4)cccc2cc1C(=O)O (stereo not drawn) | 1% | inhibition in vivo at 0.05 mg/kg (Rattus norvegicus [4]): 55%; bioavailability [15]: 3%; inhibition in vivo at […] (Rattus norvegicus [5]; dose 0.15 mg/kg): 72%; Cmax [16]: 1000 nM; inhibition in vivo at 0.5 mg/kg (Rattus norvegicus [7]): 69%; ED50 at […] (Rattus norvegicus [8]): < 0.05 mg/kg
8.05 | 7.28 | CCCc1c(OCCCc2cc3c(cc2O)CC(CCc2ccccc2)O3)ccc(C(C)=O)c1O (stereo not drawn) | 3% | Inhibition (Rattus norvegicus [7]; 0.5 mg/kg): 50%; inhibition in vivo at 0.5 mg/kg (Rattus norvegicus [7]): 50%
7.28 |  | CCCc1c(O)c(CCCOc2ccccc2)cc2c1CC(CCc1ccccc1)O2 (stereo not drawn) | 2% | pIC50 [12]: 6.90
7.85 | 8.10 | Oc1cc2c(cc1CCCSc1ccncc1)OC(CCc1ccccc1)C2 (stereo not drawn) | 6% | Cmax [17]: 1000 nM; inhibition in vivo at […] (Rattus norvegicus [5]; dose 1.5 mg/kg): 51%; bioavailability [18]: 11%
7.31 | 6.79 | C=CCc1cc2c(cc1O)C(C)(C)C(Cc1ccc(OC)cc1)O2 (stereo not drawn) | 1% | inhibition in vivo at […] (Rattus norvegicus [5]; dose 1.5 mg/kg): 68%
7.42 | 7.40 | CC1(C)c2cc(O)c(CCCOc3ccccc3)cc2OC1CCc1ccccc1 (stereo not drawn) | 6% | inhibition in vivo at […] (Rattus norvegicus [5]; dose 1.5 mg/kg): 48%
7.55 | 7.04 | CCCc1cc2c(cc1O)C(C)(C)C(CCc1ccc(SC)cc1)O2 (stereo not drawn) |  | 
7.33 | 7.28 | C=CCc1cc2c(cc1O)C(C)(C)C(CCc1ccc(OC)cc1)O2 (stereo not drawn) | 2% | Plasma level (Rattus norvegicus [19]): 0 µM; inhibition in vivo at […] (Rattus norvegicus [5]; dose 1.5 mg/kg): 50%
8.00 | 7.77 | C=CCc1cc2c(cc1O)CC(CCc1ccccc1)O2 (stereo not drawn) | 52% | inhibition in vivo at […] (Rattus norvegicus [5]; dose 1.5 mg/kg): 50%; inhibition in vivo at 0.5 mg/kg (Rattus norvegicus [7]): 65%
